Source: ChEMBL document CHEMBL1129688, “ATP-citrate lyase as a target for hypolipidemic intervention. Design and synthesis of 2-substituted butanedioic acids as novel, potent inhibitors of the enzyme” (J Med Chem, 1996)

Legend:
[1] = target: T1, ATP-citrate synthase (Rattus norvegicus, UniProt P16638); assay: Inhibitory activity against rat ATP-citrate lyase activity by the […] dehydrogenase catalyzed reduction of oxaloacetate by NADH.
T1 sequence (P16638 whole entry): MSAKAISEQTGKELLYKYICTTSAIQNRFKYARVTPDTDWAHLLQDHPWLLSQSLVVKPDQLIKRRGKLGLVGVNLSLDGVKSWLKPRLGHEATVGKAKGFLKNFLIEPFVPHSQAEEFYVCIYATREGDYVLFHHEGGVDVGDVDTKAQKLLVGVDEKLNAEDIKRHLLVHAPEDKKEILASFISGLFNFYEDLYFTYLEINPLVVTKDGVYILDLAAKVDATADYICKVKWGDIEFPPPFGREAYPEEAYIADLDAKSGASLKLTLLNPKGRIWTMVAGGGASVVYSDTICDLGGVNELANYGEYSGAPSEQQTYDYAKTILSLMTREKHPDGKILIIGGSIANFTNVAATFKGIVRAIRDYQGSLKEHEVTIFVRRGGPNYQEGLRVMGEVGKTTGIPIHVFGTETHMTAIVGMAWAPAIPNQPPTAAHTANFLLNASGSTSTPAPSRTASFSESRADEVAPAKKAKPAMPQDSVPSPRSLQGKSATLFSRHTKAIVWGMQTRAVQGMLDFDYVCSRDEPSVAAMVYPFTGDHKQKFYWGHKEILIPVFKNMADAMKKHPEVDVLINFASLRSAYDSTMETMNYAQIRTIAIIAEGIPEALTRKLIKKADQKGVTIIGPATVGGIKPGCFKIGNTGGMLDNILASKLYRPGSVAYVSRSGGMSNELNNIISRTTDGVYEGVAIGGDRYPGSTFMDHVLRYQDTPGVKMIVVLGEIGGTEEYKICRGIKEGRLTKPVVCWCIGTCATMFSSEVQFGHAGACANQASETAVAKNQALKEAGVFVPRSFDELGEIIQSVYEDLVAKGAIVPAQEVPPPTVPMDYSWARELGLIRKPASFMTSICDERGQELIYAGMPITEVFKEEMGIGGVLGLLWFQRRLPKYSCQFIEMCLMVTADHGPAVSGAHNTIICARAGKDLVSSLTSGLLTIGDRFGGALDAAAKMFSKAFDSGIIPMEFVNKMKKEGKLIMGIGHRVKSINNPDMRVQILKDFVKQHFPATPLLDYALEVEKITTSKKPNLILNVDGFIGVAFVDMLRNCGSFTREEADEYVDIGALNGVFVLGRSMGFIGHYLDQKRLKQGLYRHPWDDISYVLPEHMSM
Summary of the method: (§1)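 Purified rat ACL or recombinant human ACL was assayed by coupling oxaloacetate formation to malate dehydrogenase reduction with NADH. Buffer: Tris 100 mM pH 8.0, MgCl2 10 mM, KCl 10 mM, DTT 10 mM, plus ATP and NADH. CoA was 200 μM, and citrate was added to 100 μM (its Km) to start the reaction. A340 decrease was followed over 20 min. Ki came from fitting v = Vmax/(2 + [I]/Ki), assuming citrate-competitive inhibition.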

[2] = target: T2, ATP-citrate synthase (Homo sapiens, UniProt P53396); assay: (§2) Inhibitory activity against human recombinant ATP-Citrate Lyase activity was measured by the […] dehydrogenase catalyzed reduction of oxaloacetate by NADH; summary of the method: as §1
T2 sequence (P53396 whole entry): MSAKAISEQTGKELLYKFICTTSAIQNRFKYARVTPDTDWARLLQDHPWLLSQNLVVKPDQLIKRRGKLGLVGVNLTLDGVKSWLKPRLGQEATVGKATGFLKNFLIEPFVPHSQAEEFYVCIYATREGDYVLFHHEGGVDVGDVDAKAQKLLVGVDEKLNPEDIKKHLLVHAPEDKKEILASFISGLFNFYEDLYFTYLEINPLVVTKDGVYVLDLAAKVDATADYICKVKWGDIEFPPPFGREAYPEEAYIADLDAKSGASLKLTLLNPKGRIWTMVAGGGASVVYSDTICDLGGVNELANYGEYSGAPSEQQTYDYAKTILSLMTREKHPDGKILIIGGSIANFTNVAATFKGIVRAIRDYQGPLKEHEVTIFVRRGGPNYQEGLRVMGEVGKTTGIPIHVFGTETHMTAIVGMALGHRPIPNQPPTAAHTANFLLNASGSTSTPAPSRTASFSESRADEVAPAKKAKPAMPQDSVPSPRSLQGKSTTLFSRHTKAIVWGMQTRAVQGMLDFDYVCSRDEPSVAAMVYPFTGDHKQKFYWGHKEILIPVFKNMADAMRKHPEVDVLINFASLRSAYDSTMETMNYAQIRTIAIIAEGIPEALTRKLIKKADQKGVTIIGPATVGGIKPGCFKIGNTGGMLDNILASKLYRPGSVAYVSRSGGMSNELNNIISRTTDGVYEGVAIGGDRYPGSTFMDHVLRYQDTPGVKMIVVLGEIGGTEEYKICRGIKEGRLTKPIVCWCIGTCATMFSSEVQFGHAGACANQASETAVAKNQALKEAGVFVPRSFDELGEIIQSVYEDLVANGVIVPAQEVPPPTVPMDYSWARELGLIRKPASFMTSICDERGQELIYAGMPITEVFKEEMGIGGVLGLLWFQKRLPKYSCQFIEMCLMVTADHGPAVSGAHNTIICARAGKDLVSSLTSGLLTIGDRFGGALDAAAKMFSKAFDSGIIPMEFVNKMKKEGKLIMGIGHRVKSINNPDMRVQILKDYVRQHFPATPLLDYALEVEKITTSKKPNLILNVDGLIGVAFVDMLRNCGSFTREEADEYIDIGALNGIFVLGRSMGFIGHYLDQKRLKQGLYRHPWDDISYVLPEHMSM

[3] = target: T1, ATP-citrate synthase; assay: Inhibition of recombinant ATP-Citrate Lyase activity as […] dehydrogenase catalyzed reduction of oxaloacetate by NADH; conditions: in the assay text read “purified rat ATP-Citrate Lyase” for “recombinant ATP-Citrate Lyase”; summary of the method: as §1
[4] = target: T3, ATP-citrate synthase (Homo sapiens) (UniProt P53396); assay: as §2; conditions: concentration not given here; summary of the method: as §1
T3 sequence (whole entry): T2 sequence (P53396 whole entry)

[5] = tested on: HepG2; assay: Percent reduction of fatty acid synthesis in human hepatoma cell line HepG2 at 10 uM concentration; type: functional; set-up: scale not given: the % may be the effect or the level left
Summary of the method: (§3)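 HepG2 cells were grown in DMEM with Hepes, bicarbonate, glutamine and 10% FCS to 80–90% confluence, then kept overnight serum-free. Vehicle or compound was added at the stated final concentration for 2.5 h. ³H2O (71 μCi/mmol) was present for the final 90 min. Synthesis rates came from ³H incorporated into cellular cholesterol or fatty acids, relative to vehicle control.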

[6] = tested on: HepG2; assay: Percent reduction of cholesterol synthesis in human hepatoma cell line HepG2 at 10 uM concentration; type: functional; set-up: scale not given: the % may be the effect or the level left; summary of the method: as §3
[7] = tested on: HepG2; assay: Percent control of ATP levels in human hepatoma cell line HepG2 at 10 uM concentration; type: functional
Summary of the method: (§4)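 Serum-starved HepG2 cells (grown to 80–90% confluence in DMEM/10% FCS, then overnight without serum) were exposed to vehicle or compound at the stated final concentration for 2.5 h. Cellular ATP was then measured as a toxicity check and expressed as % of vehicle control.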

[8] = tested on: HepG2; assay: Percent reduction of fatty acid synthesis in human hepatoma cell line HepG2 at 1000 uM concentration; type: functional; summary of the method: as §3
[9] = tested on: HepG2; assay: Percent control of ATP levels in human hepatoma cell line HepG2 at 1000 uM concentration; type: functional; summary of the method: as §4
[10] = tested on: HepG2; assay: Percent reduction of cholesterol synthesis in human hepatoma cell line HepG2 at 1000 uM concentration; type: functional; summary of the method: as §3
[11] = tested on: HepG2; assay: Percent control of ATP levels in human hepatoma cell line, HepG2 at 1000 uM concentration; type: functional; summary of the method: as §4
[12] = tested on: HepG2; assay: Percent reduction of fatty acid synthesis in human hepatoma cell line, HepG2 at 1000 uM concentration; type: functional; set-up: scale not given: the % may be the effect or the level left; summary of the method: as §3
[13] = tested on: HepG2; assay: Percent reduction of cholesterol synthesis in human hepatoma cell line, HepG2 at 1000 uM concentration; type: functional; set-up: scale not given: the % may be the effect or the level left; summary of the method: as §3
[14] = target: T2, ATP-citrate synthase; assay: Inhibitory activity against human recombinant ATP-Citrate Lyase was measured by the […] dehydrogenase catalyzed reduction of oxaloacetate by NADH; summary of the method: as §1

Structure (SMILES) | Ki [1] [µM] | further results
O=C(O)CC(O)(CSCCCCCCc1ccc(F)cc1)C(=O)O (configuration not stated) | 120 | –
O=C(O)CC(O)(CSCCCc1ccc2ccccc2c1)C(=O)O (configuration not stated) | – | Ki [2]: 300 µM
O=C(O)CC(CSCCCCC[S+]([O-])c1ccc(Cl)cc1Cl)C(=O)O (configuration not stated) | 131 | –
O=C(O)CC(O)(CSCCCCCc1ccccc1)C(=O)O (configuration not stated) | 490 | –
O=C(O)CC(O)(CSCCCCCCc1cccc2ccccc12)C(=O)O (configuration not stated) | – | Ki [3]: 63 µM
O=C(O)CC(O)(CSCCCCCCc1ccccn1)C(=O)O (configuration not stated) | – | inhibition [4]: 30%
O=C(O)CC(O)(CSCCCCCOc1ccc(Cl)cc1Cl)C(=O)O (configuration not stated) | 67 | –
O=C(O)CC(O)CSCCCCCCc1ccc(Cl)cc1Cl (configuration not stated) | 88 | –
O=C(O)CC(O)(CSCCCCCCc1ccc(Cl)cc1Cl)C(=O)O (configuration not stated) | – | Control [11]: 100%; Control [12]: 107%; Control [13]: 116%; Ki [3]: 3.3 µM
O=C(O)CC(O)(CSCCCCCCc1cccc(Cl)c1)C(=O)O (configuration not stated) | 150 | –
O=C(O)CC(O)(CSCCCCCCc1cccnc1)C(=O)O (configuration not stated) | – | inhibition [4]: 35%
CN(CCCCSCC(O)(CC(=O)O)C(=O)O)S(=O)(=O)c1ccc(Cl)cc1Cl (configuration not stated) | 178 | –
O=C(O)CC(O)(CSCCCCCCc1c(Cl)cc(Cl)cc1-c1ccccc1)C(=O)O (configuration not stated) | – | Ki [3]: 10 µM
COc1ccc(CCCCCCSCC(O)(CC(=O)O)C(=O)O)cc1 (configuration not stated) | – | Ki [3]: 280 µM
O=C(O)CC(O)(CSCCCCCCc1ccccc1)C(=O)O (configuration not stated) | – | Ki [14]: 320 µM; Ki [3]: 710 µM
O=C(O)CC(O)(CSCCCCCCc1c(Cl)cccc1Cl)C(=O)O (configuration not stated) | 76 | –

Further compounds by falling Ki [1], results first:

Ki [1] [µM] | Structure (SMILES) | further results
64 | O=C(O)CC(O)(CSCCCCCS(=O)(=O)c1ccc(Cl)cc1Cl)C(=O)O (configuration not stated) | –
38 | O=C(O)CC(O)(CSCCCCCCc1ccc(-c2ccccc2)cc1)C(=O)O (configuration not stated) | –
31 | O=C(O)CC(O)(CSCCCCCCc1ccc(Br)cc1)C(=O)O (configuration not stated) | –
25 | O=C(O)CC(O)(CC(=O)CCCCCc1ccc(Cl)cc1Cl)C(=O)O (configuration not stated) | –
21 | O=C(O)CC(O)(CSCCCCCc1ccccc1-c1ccccc1)C(=O)O (configuration not stated) | –
10.5 | O=C(O)CC(O)(CCCCCCCc1ccc(Cl)cc1Cl)C(=O)O (configuration not stated) | –
10 | O=C(O)CC(O)(CSCCCCCSc1ccc(Cl)cc1Cl)C(=O)O (configuration not stated) | –
7.3 | O=C(O)CC(O)(CSCCCCCCc1cccc(Cl)c1Cl)C(=O)O (configuration not stated) | –
7.2 | O=C(O)CC(O)(CSCCCCCCCc1ccc(Cl)cc1Cl)C(=O)O (configuration not stated) | –
2.6 | O=C(O)CC(CSCCCCCCc1ccc(Cl)cc1Cl)C(=O)O (configuration not stated) | –
1.2 | O=C(O)CC(O)(CC(=O)CCCCCCc1ccc(Cl)cc1Cl)C(=O)O (configuration not stated) | Control [5]: 98%; Control [6]: 108%; Control [7]: 102%; Fatty acid synthesis (% of vehicle control) [8]: 102%; Control [9]: 107%; Cholesterol synthesis (% of vehicle control) [10]: 102%
